Entries after “also recorded” stand apart in the source; their conditions may differ. Like-named read-outs stand apart in the source and are kept apart here.
Columns and labels:
[1] = molecular target: porcine brain tubulin, preformed microtubules (paclitaxel binding site) (Sus scrofa, UniProt P02550+P02554); experiment: Competitive mass spectrometry binding assay, paclitaxel site; details: paclitaxel 1.2 μM, 1 mM GTP, competitor 0.1–100 μM
MES-SA / DX5 = experiment: Cytotoxicity in multidrug-resistant subline MES-SA/DX5; type: cell-based, human; details: all three pairs of sensitive and drug-resistant cancer cells
MOLT-4 = experiment: In vitro cytotoxicity, MOLT-4; type: cell-based; details: Homo sapiens, MOLT-4, 96 h, read-out: IC50 (GI50) MOLT-4
Outline: (§1)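 Tumour cell lines were grown in DMEM or RPMI with 10% FBS and penicillin-streptomycin, then plated in twelve-well dishes. Test compound was added 24 h later at various concentrations. After 96 h, viable cells were counted by trypan blue exclusion from duplicate wells.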

N417 = experiment: In vitro cytotoxicity, N417; type: cell-based; details: Homo sapiens, N417, 96 h, read-out: IC50 (GI50) N417
Outline: as §1

DAUDI = experiment: In vitro cytotoxicity, DAUDI; type: cell-based; details: Homo sapiens, 96 h, read-out: IC50 (GI50) DAUDI
Outline: as §1

[2] = system: purified bovine brain tubulin; experiment: In vitro tubulin polymerization; type: biochemical; details: 10 μM, 37 °C, absorbance at 340 nm over 40 min
DU145 = experiment: In vitro cytotoxicity, DU145; type: cell-based; details: Homo sapiens, DU-145, 96 h, read-out: IC50 (GI50) DU145
T47D = experiment: In vitro cytotoxicity, T47D; type: cell-based; details: Homo sapiens, 96 h, read-out: IC50 (GI50) T47D
Outline: as §1

[3] = system: BT20 human breast tumor xenograft; experiment: Nude mouse xenograft assay
[4] = molecular target: porcine brain tubulin (vinblastine binding site) (Sus scrofa, UniProt P02550+P02554); experiment: Competitive mass spectrometry binding assay, vinblastine site; details: vinblastine 1.2 μM, no GTP; competitor 0.1–100 μM
NAMALWA = experiment: In vitro cytotoxicity, NAMALWA; type: cell-based; details: Homo sapiens, 96 h, read-out: IC50 (GI50) NAMALWA
Outline: as §1

HepG2 cells = experiment: Cytotoxicity to HepG2; type: cell-based; details: 4 h exposure, Alamar Blue
HCT15 = experiment: In vitro cytotoxicity, HCT15; type: cell-based; details: Homo sapiens, HCT-15, 96 h, read-out: IC50 (GI50) HCT15
Outline: as §1

SKOV3 = experiment: In vitro cytotoxicity, SKOV3; type: cell-based; details: Homo sapiens, SK-OV-3, 96 h, read-out: IC50 (GI50) SKOV3
Outline: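 Tumour cells grown in DMEM or RPMI with 10% fetal bovine serum and 1 unit/mL penicillin-streptomycin, plated in twelve-well dishes, then dosed 24 h later with test compound at various concentrations. After 96 h, viable cells counted in duplicate wells by trypan blue exclusion.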

DU145 cells [5] = experiment: PARP cleavage western blot, tumor cells; type: cell-based, human; details: tumor cell line
Outline: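 DU145 cells in 100 mm plates were treated 24 h after plating with DMSO or increasing concentrations of test compound, then collected at set time points. Frozen pellets were lysed in 0.1% Triton X-100 buffer with protease inhibitors. Equal protein was run on 10% SDS-PAGE and moved to nitrocellulose. The blot was probed with anti-PARP antibody and IRDye 800 secondary, then scanned on Odyssey for PARP cleavage.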

normal cell line = experiment: PARP cleavage, normal cell line; type: cell-based; details: data not shown
MIA-PaCa-2 cells = experiment: Soft agar assay; type: cell-based, human; details: three weeks of growth
DU145 cells [6] = experiment: Cell cycle progression by flow cytometry; type: cell-based, human; details: 24 h, propidium iodide
Outline: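 DU145 cells were grown in DMEM with 10% FBS and penicillin-streptomycin, then treated 24 h after plating. Harvest was 24 h after treatment, pooling trypsinised and non-attached cells. Cells were PBS-washed and fixed in ice-cold 70% ethanol for at least 24 h. They were stained with propidium iodide plus RNase A (0.5 mg) for 30 min at 37 °C, run on a FACScan, and analysed for cell-cycle distribution.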

DU145 cells [7] = experiment: Fluorescent tubulin staining, mitotic spindle; type: cell-based, human; details: 24 h exposure; 25 nM in Figure 2
PC3 = experiment: In vitro cytotoxicity, PC3; type: cell-based; details: Homo sapiens, PC-3, 96 h, read-out: IC50 (GI50) PC3
Outline: as §1

various tumor cell lines = experiment: Cytotoxicity across a wide spectrum of cancer cell lines; type: cell-based; details: Homo sapiens, read-out: IC50 values across tumor cell lines of Table 3
Outline: as §1

SK-MEL-28 = experiment: In vitro cytotoxicity, SK-MEL-28; type: cell-based; details: Homo sapiens, SK-MEL-28, 96 h, read-out: IC50 (GI50) SK-MEL-28
Outline: as §1

tubulin in DU145 cells = experiment: In vivo; type: cell-based, human; details: for polymerized versus soluble tubulin in cells: 24 h treatment
LNCAP = experiment: In vitro cytotoxicity, LNCAP; type: cell-based; details: Homo sapiens, 96 h, read-out: IC50 (GI50) LNCAP
Outline: as §1

BT20 = experiment: In vitro cytotoxicity, BT20; type: cell-based; details: Homo sapiens, BT-20, 96 h, read-out: IC50 (GI50) BT20
Outline: as §1

H80 = experiment: In vitro cytotoxicity, H80; type: cell-based; details: Homo sapiens, 96 h, read-out: IC50 (GI50) H80
Outline: as §1

SK BR-3 = experiment: In vitro cytotoxicity, SK BR-3; type: cell-based; details: Homo sapiens, SK-BR-3, 96 h, read-out: IC50 (GI50) SK BR-3
Outline: as §1

MES-SA = experiment: In vitro cytotoxicity, MES-SA; type: cell-based; details: Homo sapiens, 96 h, read-out: IC50 (GI50) MES-SA
RF-1 = experiment: In vitro cytotoxicity, RF-1; type: cell-based; details: Homo sapiens, RF1, 96 h, read-out: IC50 (GI50) RF-1
Outline: as §1

MCF-7 = experiment: In vitro cytotoxicity, MCF-7; type: cell-based; details: Homo sapiens, MCF7, 96 h, read-out: IC50 (GI50) MCF-7
Outline: as §1

RF-48 = experiment: In vitro cytotoxicity, RF-48; type: cell-based; details: Homo sapiens, RF48, 96 h, read-out: IC50 (GI50) RF-48
Outline: as §1

H187 = experiment: In vitro cytotoxicity, H187; type: cell-based; details: Homo sapiens, NCI-H187, 96 h, read-out: IC50 (GI50) H187
Outline: as §1

MIAPaCa2 = experiment: In vitro cytotoxicity, MIAPaCa2; type: cell-based; details: Homo sapiens, MIA PaCa-2, 96 h, read-out: IC50 (GI50) MIAPaCa2
Outline: as §1

HCT116 = experiment: In vitro cytotoxicity, HCT116; type: cell-based; details: Homo sapiens, HCT-116, 96 h, read-out: IC50 (GI50) HCT116
Outline: as §1

SMILES: CC(=O)O[C@@]12CO[C@@H]1C[C@H](O)[C@@]1(C)C(=O)[C@H](O)C3=C(C)[C@@H](OC(=O)[C@H](O)[C@@H](NC(=O)OC(C)(C)C)c4ccccc4)C[C@@](O)([C@@H](OC(=O)c4ccccc4)[C@H]21)C3(C)C.O.O.O [docetaxel, reference compound]
- competition with paclitaxel binding to tubulin [1]: effectively competed

SMILES: COc1cc(OC)c(/C=C/S(=O)(=O)Nc2ccc(OC)c(NC(C)(C)C(=O)O)c2)c(OC)c1 [25c, (E)-2-(2-Methoxy-5-(2-(2′,4′,6′-trimethoxyphenyl)vinylsulfonamido)phenylamino)-2-methylpropanoic acid]
- resistance factors (MES-SA / DX5): < 2
- IC50 (MOLT-4): 30 nM
- IC50 (N417): 30 nM
- IC50 (DAUDI): 30 nM
- tubulin polymerization [2]: completely inhibit tubulin polymerization

SMILES: COc1cc(OC)c(/C=C/S(=O)(=O)Nc2ccc(OC)c(N)c2)c(OC)c1 [6t, (E)-N-(3-Amino-4-methoxyphenyl)-2-(2′,4′,6′-trimethoxyphenyl)ethenesulfonamide]
- IC50 (DU145): 8 nM
- LD50 to Caco-2 cells (Caco-2 cells; one hour incubation, Alamar Blue): >1000 µM
- resistance factors (MES-SA / DX5): < 2
- competition with paclitaxel binding to tubulin [1]: did not compete
- IC50 (T47D): 8 nM
- tumor growth in xenograft ([3]; 20 mg/kg IP every other day, 6 injections, female nude mice): readily inhibited tumor growth
- body weight ([3]; 20 mg/kg IP, xenograft study): no body weight loss of more than 10%; also recorded: no reduction in body weight
- IC50 (MOLT-4): 8 nM
- competition with vinblastine binding to tubulin [4]: did not compete
- IC50 (NAMALWA): 8 nM
- LD50 to HepG2 cells (HepG2 cells): >1000 µM
- IC50 (HCT15): 8 nM
- IC50 (SKOV3): 8 nM
- PARP cleavage (DU145 cells [5]): Full length PARP gets cleaved
- PARP cleavage in normal cell line (normal cell line): no PARP cleavage
- anchorage-independent growth in soft agar (MIA-PaCa-2 cells): inhibition of anchorage-independent growth of tumor cells in a dose dependent manner
- cell cycle distribution (DU145 cells [6]; 0.005 μM): accumulated in the G2/M phase
- cell cycle distribution (DU145 cells [6]; 0.02 μM): a majority of cells showed G2/M arrest
- effect on microtubule cytoskeleton / mitotic spindle (DU145 cells [7]): complete depolymerization of the microtubule cytoskeleton
- IC50 (DAUDI): 8 nM
- IC50 (PC3): 8 nM
- IC50 (various tumor cell lines): 3 to 10 nM
- IC50 (SK-MEL-28): 8 nM
- polymerized versus soluble tubulin in cells (tubulin in DU145 cells): concentration-dependent depolymerization of tubulin; also recorded: completely inhibits the polymerization of tubulin
- tubulin depolymerization in paclitaxel pre-treated cells (tubulin in DU145 cells; paclitaxel 24 h, then compound 4 h): effective at depolymerizing paclitaxel induced polymerized tubulin
- tubulin polymerization [2]: completely inhibit tubulin polymerization
- IC50 (LNCAP): 8 nM
- IC50 (BT20): 8 nM

SMILES: CC[C@]1(O)C[C@H]2CN(CCc3c([nH]c4ccccc34)[C@@](C(=O)OC)(c3cc4c(cc3OC)N(C=O)[C@H]3[C@@](O)(C(=O)OC)[C@H](OC(C)=O)[C@]5(CC)C=CCN6CC[C@]43[C@@H]65)C2)C1 [vincristine, reference compound]
- competition with vinblastine binding to tubulin [4]: effectively competed

SMILES: COC(=O)Nc1nc2cc(C(=O)c3cccs3)ccc2[nH]1 [nocodazole, Nocodazole, reference compound]
- tubulin polymerization [2]: completely inhibit tubulin polymerization

SMILES: COc1ccc(NS(=O)(=O)/C=C/c2c(OC)cc(OC)cc2OC)cc1 [6i, (E)-N-(4-Methoxyphenyl)-2-(2′,4′,6′-trimethoxyphenyl)ethenesulfonamide]
- IC50 (H80): 100 nM
- IC50 (NAMALWA): 100 nM
- IC50 (SK BR-3): 50 nM
- IC50 (MES-SA): 50 nM
- IC50 (RF-1): 50 nM
- IC50 (N417): 50 nM
- IC50 (SK-MEL-28): 50 nM
- IC50 (MCF-7): 50 nM

SMILES: COc1cc(OC)c(/C=C/S(=O)(=O)Nc2ccc(OC)c(O)c2)c(OC)c1 [6p, (E)-N-(3-Hydroxy-4-methoxyphenyl)-2-(2′,4′,6′-trimethoxyphenyl)ethenesulfonamide]
- IC50 (RF-48): 10 nM
- IC50 (H187): 10 nM
- IC50 (MIAPaCa2): 10 nM
- IC50 (RF-1): 10 nM
- IC50 (N417): 10 nM
- IC50 (HCT116): 10 nM

SMILES: O=c1cc[nH]c(=S)[nH]1 [2-thiouracil, 2-Thiouracil, reference compound]
- LD50 to Caco-2 cells (Caco-2 cells; human, Caco-2, 1 h): > 1000 µM

SMILES: COc1cc(OC)c(/C=C/S(=O)(=O)Nc2ccc(OC)c(NCC(=O)O)c2)c(OC)c1 [25a, (E)-2-(2-Methoxy-5-(2-(2′,4′,6′-trimethoxyphenyl)vinylsulfonamido)phenylamino)acetic acid]
- tubulin polymerization [2]: completely inhibit tubulin polymerization

SMILES: CC(=O)O[C@H]1C(=O)[C@@]2(C)[C@H]([C@H](OC(=O)c3ccccc3)[C@]3(O)C[C@H](OC(=O)[C@H](O)[C@@H](NC(=O)c4ccccc4)c4ccccc4)C(C)=C1C3(C)C)[C@]1(OC(C)=O)CO[C@@H]1C[C@@H]2O [Paclitaxel, reference compound]
- polymerized versus soluble tubulin in cells (tubulin in DU145 cells): induced a shift from soluble to polymerized tubulin
- tubulin polymerization [2]: strong increase in turbidity
